# Screening data from PubChem.
# Rows were chosen to be rich in hits. Some 1.8% of all compounds tested hit in one or more screens of this group.
# MC4R ag barr: agonists of human melanocortin 4 receptor (MC4R) beta-arrestin; P32245; U2OS MC4R beta-arrestin complementation, luminescence; percent of melanotan II response, DMSO zero; activation, % at 8.9 µM; actives 0.98% (n = 360,000); AID 540308;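 active = activation above a per-plate cutoff, the mean activation of sample wells on that plate plus 3 SD, cut at about 8% in these data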
# NTR1 ag: activates human neurotensin receptor 1 | actives 0.17% (n = 330,000) | activation, % at 20 µM | NTR1-U2OS beta-arrestin-GFP spot imaging, agonist mode | P30989;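 active = activation at or above 40% of the spot to cytoplasm intensity ratio, with at least 20 cells analyzed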;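 also: 0% = DMSO without peptide and 100% = 100 nM NTR1 peptide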
# AI-2 QS modul: Vibrio harveyi AI-2 quorum sensing modulation | Vibrio harveyi JMH597 AI-2 luminescence/OD600 ratio, 9 h; active compounds read low; strain lacks LuxN and CqsS sensors; 0 = neutral-control median | actives 0.4% (n = 300,000) | activity change, % at 7.5 µM; in the data active = activity change below about -75%, passing the limit was not always enough;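 also: luminescence divided by OD600 gain over 9 h not by final OD600 alone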
# MC4R antagonist: human MC4R antagonism in cAMP assay. AID 540295. MC4R-expressing cells, MTII-stimulated cAMP, LANCE TR-FRET. inhibition, % at 6.5 µM. P32245. actives 0.48% (n = 360,000);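 active = inhibition above its plate's cutoff, the mean of tested wells on that plate plus 3 SD, cut at about 29% in these data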;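 also: 0% = Melanotan II alone and 100% = Melanotan II plus saturating MCL0020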
#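 Test system: U2OS cells stably expressing human melanocortin 4 receptor (MC4R); also added: Melanotan II challenge; compound: 6.5 µM single dose; timing: 30-min compound preincubation, 1-h Melanotan II challenge, 1-h detection, room temperature; signal: Eu-cAMP/anti-cAMP TR-FRET, emission 671 nm; repeats: one well per compound, no replicates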
# MC4R barr ag: human MC4R beta-arrestin agonism confirmation. actives 31% (n = 2,400). AID 602192. shares compounds with MC4R ag barr. activation, % at 8.9 µM. U2OS MC4R beta-arrestin recruitment, luminescence; scaled DMSO 0%, Melanotan II 100%;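 active = mean activation across replicates above the hit cutoff set in the earlier primary screen, cut at about 8% in these data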
# MOR-DOR barr ag: activates mu-delta opioid heterodimer, MC4R agonist counter-screen; shares compounds with MC4R ag barr; U2OS PathHunter beta-arrestin, beta-gal luminescence; percent of deltorphin B response, DMSO zero; activation, % at 9.2 µM; actives 5.8% (n = 2,400);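 active = mean activation across replicates exceeds the hit threshold derived in the earlier primary screen, cut at about 18% in these data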;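 also: 100% = deltorphin B at 0.9 µM final and 0% = DMSO alone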
# Target sequence (P35372 whole entry, looked up): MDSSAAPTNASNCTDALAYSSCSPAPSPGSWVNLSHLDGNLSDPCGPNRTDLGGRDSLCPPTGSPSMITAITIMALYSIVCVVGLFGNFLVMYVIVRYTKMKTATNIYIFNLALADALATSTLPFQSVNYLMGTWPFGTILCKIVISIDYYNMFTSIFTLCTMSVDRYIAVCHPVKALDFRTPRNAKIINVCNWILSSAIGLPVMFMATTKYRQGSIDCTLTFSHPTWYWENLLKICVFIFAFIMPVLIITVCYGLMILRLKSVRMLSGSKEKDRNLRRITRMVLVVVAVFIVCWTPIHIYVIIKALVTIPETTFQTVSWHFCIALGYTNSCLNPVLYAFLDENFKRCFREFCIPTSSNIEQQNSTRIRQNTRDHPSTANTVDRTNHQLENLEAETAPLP
# Target sequence (P41143 whole entry, looked up): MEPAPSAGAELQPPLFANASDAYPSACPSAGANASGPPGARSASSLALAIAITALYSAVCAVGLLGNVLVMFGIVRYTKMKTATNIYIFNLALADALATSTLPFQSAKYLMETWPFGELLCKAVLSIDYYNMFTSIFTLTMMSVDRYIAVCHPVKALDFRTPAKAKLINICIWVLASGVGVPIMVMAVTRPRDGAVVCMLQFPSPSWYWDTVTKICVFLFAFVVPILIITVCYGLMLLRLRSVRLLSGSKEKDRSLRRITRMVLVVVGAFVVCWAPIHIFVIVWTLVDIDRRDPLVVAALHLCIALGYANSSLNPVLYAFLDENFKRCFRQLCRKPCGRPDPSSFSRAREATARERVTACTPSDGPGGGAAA
# * marks the source's active call; other numbers are inactive results; ? = inconclusive; nt = no result given.
SMILES,MC4R ag barr,NTR1 ag,AI-2 QS modul,MC4R antagonist,MC4R barr ag,MOR-DOR barr ag
N#C/C(=C\c1ccc(-c2nc3ccccc3s2)o1)C(N)=O,20.9*,-0.5,7.8,-28.4,3.2,6.6
Oc1ccccc1N=Cc1c(O)ccc2oc3c(c12)CCCC3,14.3*,3.6,22.4,2.3,8.3*,9.5
N#C/C(=C\c1ccc(C(=O)O)cc1)c1ccccn1,-2.2,-1.0,29.7,-5.6,nt,nt
COc1ccc(F)cc1-c1cc(C(=O)NCc2cc(C(F)(F)F)cc(C(F)(F)F)c2)[nH]n1,5.9,nt,nt,3.9,nt,nt
CC1=NN(c2ccccc2)C(=O)/C1=C\c1cn(CCC#N)nc1-c1ccc(Cl)cc1,0.5,13.8,44.9,9.5,nt,nt
CCCS(=O)(=O)NC(=O)C1(C)CCN(C(=O)c2ccc(OC(F)F)cc2)C1 (stereo not given),-0.9,nt,nt,2.5,nt,nt
CCc1cc(-c2[nH]ncc2-c2ccc3c(c2)OCO3)c(O)cc1O,19.4*,20.8,53.3,-1.9,5.6,7.3
CCSc1ccc(C(=O)Nc2cccc(C)n2)cc1[N+](=O)[O-],36.5*,1.3,12.7,3.6,-2.0,6.8
O=[N+]([O-])c1cc(Cl)c2cccnc2c1O,-1.9,0.0,?,1.9,nt,nt
COc1ccccc1S(=O)(=O)Cc1ccc(C(=O)NCCCN2CCN(c3ccc(F)cc3)CC2)o1,1.1,0.4,39.6,-2.7,nt,nt
CC(C)Oc1ccc(S(=O)(=O)N2CCOCC2)cc1NC(=O)CCCSc1ccccc1,0.8,1.2,nt,8.7,nt,nt
COc1ccc(C=O)cc1COc1ccc(C)cc1[N+](=O)[O-],-2.7,0.7,27.9,-23.8,nt,nt
O=C(COC(=O)c1cc(-c2ccc(Cl)s2)nc2ccccc12)NCc1ccco1,-1.4,3.9,8.0,17.6,nt,nt
C1CCC(C(CC2CCCCN2)C2CCCCC2)CC1 (stereo not given),10.7*,25.1,27.1,13.7,11.5*,13.1
O=S(=O)(c1ccc(NCCOc2ccccc2)nc1)N1CCCC1,-2.2,-0.3,nt,-0.7,nt,nt
Cc1nnc(N2CCCC(C(=O)NCc3ccc(OC(C)C)cc3)C2)c2nn(-c3ccccc3)c(C)c12 (stereo not given),11.9*,13.2,28.7,7.9,4.0,3.0
O=C1N/C(=C/c2cccn2-c2ccccc2)C(=O)N1Cc1ccc(F)cc1,17.0*,5.0,6.3,-6.6,2.3,5.2
CN(C(=O)COC(=O)/C=C/c1ccc(C(F)(F)F)cc1)c1c(N)n(Cc2ccccc2)c(=O)[nH]c1=O,-0.3,10.7,1.9,0.9,nt,nt
COc1cccc(-c2cc(C(=O)NCC3CCCO3)c3cc(C)cc(C)c3n2)c1 (stereo not given),-2.5,7.4,9.3,9.7,nt,nt
O=C(c1ccc(COc2ccc(Br)cc2)o1)N1N=C(C(F)F)CC1(O)C(F)F (stereo not given),11.0*,9.7,13.1,6.9,22.3*,14.4
COc1ccc(C(=O)Nc2cc(Cl)ccc2OC(=O)c2ccc(OC)cc2)cc1,14.0*,0.8,11.7,16.5,1.7,2.2
COc1ccc2nc(C)cc(N/N=C/c3ccccc3)c2c1,4.8,-0.2,nt,5.0,nt,nt
CCN(Cc1ccccc1)C(=O)Cn1c(=O)n(CCC(=O)N2CCCCC2)c(=O)c2sccc21,-1.2,-0.1,12.7,11.4,nt,nt
COc1ccccc1CNCC(O)Cn1c2ccccc2c2ccccc21 (stereo not given),10.2*,4.8,18.1,3.5,20.5*,20.9*
CC(=O)Nc1ccc(C(=O)OCC(=O)NCc2ccc3c(c2)OCO3)cc1,-0.1,-0.8,nt,10.3,nt,nt
CCOc1cc(/C=N/N=C(\N)c2nonc2N)cc(Br)c1OCc1cccc2ccccc12,30.7*,1.4,11.7,1.4,10.8*,7.6
Cc1cccc(C)c1OCc1cc(C(=O)NCC2CCCCC2)no1,11.1*,2.2,19.6,-1.5,2.7,2.5
Cc1ccc(NC(=O)Nc2nc3ccccc3s2)cc1NC(=O)Nc1nc2ccccc2s1,10.5*,1.1,40.9,-0.4,10.2*,9.8
